Results from ChEMBL document CHEMBL4680287, “Ibrexafungerp: An orally active β-1,3-glucan synthesis inhibitor” (Bioorg Med Chem Lett, 2021).
≈ marks a conversion by molar mass, not a printed value.

Legend:
[1] = Inhibition of beta-1,3-glucan synthase in Candida albicans MY1055 microsomal membrane assessed as inhibition of TCA-insoluble material formation using UDP-[3H]-glucose as substrate incubated for 2 hrs in presence of GTP by radioactivity-based assay; format: microsomes, Microsome
Summary of the method: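 GS IC50 measured using Candida albicans MY1055 microsomal membrane fragments as the enzyme source.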

Candida albicans [2] = experiment: Antifungal activity against Candida albicans MY1055 assessed as fungal growth inhibition measured after 24 hrs by liquid microdilution method; format: functional
Summary of the method: (§1)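 Broth microdilution per CLSI protocols in RPMI medium. Read-out is the MIC, the lowest concentration completely inhibiting fungal growth. Run without serum and with added serum.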

Aspergillus fumigatus [3] = experiment: Antifungal activity against Aspergillus fumigatus MF5668 assessed inhibition of fungal growth by measuring morphological changes measured after 24 hrs by microscopy; format: functional; conditions: read-out: MEC
Summary of the method: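 Microdilution per CLSI protocols in RPMI medium. Read-out is the minimum effective concentration (MEC). Run without serum and with 50% human serum.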

Candida albicans [4] = experiment: Antifungal activity against Candida albicans MY1055 assessed as fungal growth inhibition measured after 24 hrs in presence of 50% mouse serum by liquid microdilution method; format: functional; summary of the method: as §1
Candida albicans [5] = experiment: Antifungal activity against Candida albicans MY1055 infected in DBA/2 mouse model of disseminated candidiasis assessed as reduction in fungal burden in kidney by measuring log change in colony forming units at 12.5 mg/kg, po bid for 7 days by TOKA; format: functional; conditions: time 7 day
Summary of the method: (§2)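 Murine disseminated candidiasis model (TOKA) in mice challenged with C. albicans MY1055 at 2.44 x 10^4 CFU/mouse. Dosed PO, or IP where stated. Kidneys collected aseptically 7 days after challenge and CFUs/g counted. Change in log CFU/g is relative to sham-treated controls; significance by two-tailed t test. Clearance is the percentage of kidneys below the detection limit.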

Candida albicans [6] = experiment: Antifungal activity against Candida albicans MY1055 infected in DBA/2 mouse model of disseminated candidiasis assessed as reduction in fungal burden in kidney by measuring log change in colony forming units at 12.5 mg/kg, ip bid for 7 days by TOKA; format: functional; conditions: time 7 day; summary of the method: as §2
[7] = Dose normalized AUC in po dosed mouse; format: ADME, organism-based; conditions: in vivo
[8] = Oral bioavailability in mouse; format: ADME, organism-based; conditions: in vivo
Summary of the method: (§3)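 Oral bioavailability calculated as oral AUC normalized to the IV dose, divided by the IV AUC.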

Candida albicans [9] = experiment: Antifungal activity against Candida albicans MY1055 infected in DBA/2 mouse model of disseminated candidiasis assessed as reduction in fungal burden in kidney by measuring log change in colony forming units at 25 mg/kg, po bid for 7 days by TOKA; format: functional; conditions: time 7 day; summary of the method: as §2
Candida albicans [10] = experiment: Antifungal activity against Candida albicans MY1055 infected in DBA/2 mouse model of disseminated candidiasis assessed as reduction in fungal burden in kidney by measuring log change in colony forming units at 6.25 mg/kg, po bid for 7 days by TOKA; format: functional; conditions: time 7 day; summary of the method: as §2
[11] = Clearance in mouse; format: ADME, organism-based; conditions: in vivo
[12] = Half life in mouse; format: ADME, organism-based; conditions: in vivo
[13] = Clearance in rat; format: ADME; conditions: in vivo
[14] = Half life in rat; format: ADME; conditions: in vivo
[15] = Dose normalized AUC in po dosed rat; format: ADME, organism-based; conditions: in vivo
[16] = Oral bioavailability in rat; format: ADME, organism-based; conditions: in vivo; summary of the method: as §3
Candida albicans [17] = experiment: Antifungal activity against Candida albicans MY1055 infected in ip dosed DBA/2 mouse model of disseminated candidiasis assessed as reduction in fungal burden in kidney administered bid for 7 days by TOKA; format: functional; conditions: 168 h, time 7 day; summary of the method: as §2
Aspergillus fumigatus [18] = experiment: Antifungal activity against Aspergillus fumigatus MF5668 infected in DBA/2N mouse assessed as mouse survival at 12.5 mg/kg, ip bid administered for 7 days starting from 15 to 30 mins post infection and measured up to 21 days relative to control; format: functional; conditions: 168 h, time 7 day
Summary of the method: (§4)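 DBA/2N mice were infected IV with A. fumigatus MF5668 (6.7 x 10^5 CFU/mouse) and treated IP bid for 7 days. Percent survival per dose group was scored at the end of the 21-day survival model and compared with the sham-treated control group.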

Aspergillus fumigatus [19] = experiment: Antifungal activity against Aspergillus fumigatus MF5668 infected in DBA/2N mouse assessed as mouse survival at 6.25 mg/kg, ip bid administered for 7 days starting from 15 to 30 mins post infection and measured up to 21 days relative to control; format: functional; conditions: 168 h, time 7 day; summary of the method: as §4
Aspergillus fumigatus [20] = experiment: Antifungal activity against Aspergillus fumigatus MF5668 infected in DBA/2N mouse assessed as mouse survival at 3.125 mg/kg, ip bid administered for 7 days starting from 15 to 30 mins post infection and measured up to 21 days relative to control; format: functional; conditions: 168 h, time 7 day; summary of the method: as §4
Aspergillus fumigatus [21] = experiment: Antifungal activity against Aspergillus fumigatus MF5668 infected in ip dosed DBA/2N mouse assessed as 90% mouse survival administered bid administered for 7 days starting from 15 to 30 mins post infection and measured up to 21 days; format: functional; conditions: 168 h, time 7 day
Aspergillus fumigatus [22] = experiment: Antifungal activity against Aspergillus fumigatus MF5668 infected in DBA/2N mouse assessed as mean survival time at 12.5 mg/kg, ip bid administered for 7 days starting from 15 to 30 mins post infection and measured up to 21 days; format: functional; conditions: time 7 day
Summary of the method: (§5)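 DBA/2N mice were challenged IV with A. fumigatus MF5668 at 6.7 x 10^5 CFU/mouse, then dosed IP twice daily for 7 days. Survival was followed over a 21-day model, and mean survival time in days was recorded per dose group. A sham-treated control group was run alongside.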

Aspergillus fumigatus [23] = experiment: Antifungal activity against Aspergillus fumigatus MF5668 infected in DBA/2N mouse assessed as mean survival time at 6.25 mg/kg, ip bid administered for 7 days starting from 15 to 30 mins post infection and measured up to 21 days; format: functional; conditions: time 7 day; summary of the method: as §5
Aspergillus fumigatus [24] = experiment: Antifungal activity against Aspergillus fumigatus MF5668 infected in DBA/2N mouse assessed as mean survival time at 3.125 mg/kg, ip bid administered for 7 days starting from 15 to 30 mins post infection and measured up to 21 days; format: functional; conditions: time 7 day; summary of the method: as §5
Aspergillus fumigatus [25] = experiment: Antifungal activity against Aspergillus fumigatus MF5668 infected in DBA/2N mouse assessed as mouse survival at 1.56 mg/kg, ip bid administered for 7 days starting from 15 to 30 mins post infection and measured up to 21 days relative to control; format: functional; conditions: 168 h, time 7 day; summary of the method: as §4
Aspergillus fumigatus [26] = experiment: Antifungal activity against Aspergillus fumigatus MF5668 infected in DBA/2N mouse assessed as mean survival time at 1.56 mg/kg, ip bid administered for 7 days starting from 15 to 30 mins post infection and measured up to 21 days; format: functional; conditions: time 7 day; summary of the method: as §5
Aspergillus fumigatus [27] = experiment: Antifungal activity against Aspergillus fumigatus MF5668 infected in ip dosed DBA/2N mouse assessed as 50% mouse survival administered bid administered for 7 days starting from 15 to 30 mins post infection and measured up to 21 days; conditions: 168 h

IC50 [1] | MIC (Candida albicans [2]) | MIC (Candida albicans [4]) | AUC/dose [7] | bioavailability [8] | SMILES | minimal effective concentration (Aspergillus fumigatus [3]) | Activity (Candida albicans [5]) | Activity (Candida albicans [9]) | Activity (Candida albicans [10]) | also measured
0.001 µg/mL | 0.015 µg/mL (≈ 0.0218 µM) | 0.5 µg/mL |  |  | CC(C)[C@@H](C)[C@@]1(C)CC[C@]2(C)[C@H]3CC[C@@H]4[C@@]5(COC[C@@]4(C)[C@@H](OCC(C)(C)N)[C@H](n4ncnc4-c4ccncc4)C5)C3=CC[C@@]2(C)[C@@H]1C(=O)O | < 0.03 µg/mL | -1.1 deltalog10CFU |  |  | Activity (Candida albicans [6]): -4.2 deltalog10CFU
0.003 µg/mL | 0.25 µg/mL (≈ 0.35 µM) | 4 µg/mL | 0.5 µM·kg·h/mg | 28% | CC(C)[C@@H](C)[C@@]1(C)CC[C@]2(C)[C@H]3CC[C@@H]4[C@@]5(COC[C@@]4(C)[C@@H](OC[C@](C)(N)C(C)C)[C@H](n4ncnc4-c4ccccc4)C5)C3=CC[C@@]2(C)[C@@H]1C(=O)O | < 0.03 µg/mL | -1.7 deltalog10CFU | -2.4 deltalog10CFU | -0.2 deltalog10CFU | 
0.006 µg/mL | 0.06 µg/mL (≈ 0.0837 µM) | 1 µg/mL | 0.33 µM·kg·h/mg | 26% | CC(C)[C@@H](C)[C@@]1(C)CC[C@]2(C)[C@H]3CC[C@@H]4[C@@]5(COC[C@@]4(C)[C@@H](OC[C@](C)(N)C(C)C)[C@H](n4ncnc4-c4cncnc4)C5)C3=CC[C@@]2(C)[C@@H]1C(=O)O | < 0.03 µg/mL | -3 deltalog10CFU | -3 deltalog10CFU | -2.1 deltalog10CFU | 
0.004 µg/mL | 0.06 µg/mL (≈ 0.0791 µM) | 1 µg/mL | 0.35 µM·kg·h/mg | 25% | CC(C)[C@@H](C)[C@@]1(C)CC[C@]2(C)[C@H]3CC[C@@H]4[C@@]5(COC[C@@]4(C)[C@@H](OC[C@@]4(N)CCOCC4(C)C)[C@H](n4ncnc4-c4ccncc4)C5)C3=CC[C@@]2(C)[C@@H]1C(=O)O | 0.004 µg/mL | -2.2 deltalog10CFU | -3.2 deltalog10CFU | -0.9 deltalog10CFU | 
0.001 µg/mL | 0.015 µg/mL (≈ 0.0204 µM) | 1 µg/mL | 0.34 µM·kg·h/mg | 26% | CC(C)[C@@H](C)[C@@]1(C)CC[C@]2(C)[C@H]3CC[C@@H]4[C@@]5(COC[C@@]4(C)[C@@H](OC[C@](C)(N)C(C)C)[C@H](n4ncnc4-c4ccncc4F)C5)C3=CC[C@@]2(C)[C@@H]1C(=O)O | 0.008 µg/mL | -2.5 deltalog10CFU | -4.2 deltalog10CFU | -2.6 deltalog10CFU | 
0.004 µg/mL | 0.06 µg/mL (≈ 0.0838 µM) | 1 µg/mL | 0.17 µM·kg·h/mg | 11% | CC(C)[C@@H](C)[C@@]1(C)CC[C@]2(C)[C@H]3CC[C@@H]4[C@@]5(COC[C@@]4(C)[C@@H](OC[C@](C)(N)C(C)C)[C@H](n4ncnc4-c4cccnc4)C5)C3=CC[C@@]2(C)[C@@H]1C(=O)O | < 0.03 µg/mL | -2.9 deltalog10CFU | -3.1 deltalog10CFU | -1.4 deltalog10CFU | 
0.002 µg/mL | < 0.03 µg/mL | 0.5 µg/mL | 0.65 µM·kg·h/mg | 36% | CC(C)[C@@H](C)[C@@]1(C)CC[C@]2(C)[C@H]3CC[C@@H]4[C@@]5(COC[C@@]4(C)[C@@H](OC[C@](C)(N)C4(C)CC4)[C@H](n4ncnc4-c4ccncc4)C5)C3=CC[C@@]2(C)[C@@H]1C(=O)O | < 0.03 µg/mL | -2.6 deltalog10CFU | -4.3 deltalog10CFU | -1.5 deltalog10CFU | 
0.005 µg/mL | 0.25 µg/mL (≈ 0.342 µM) | 1 µg/mL | 0.59 µM·kg·h/mg | 21% | CN[C@@](C)(CO[C@H]1[C@H](n2ncnc2-c2cccnc2)C[C@@]23COC[C@]1(C)[C@@H]2CC[C@H]1C3=CC[C@@]2(C)[C@H](C(=O)O)[C@@](C)([C@H](C)C(C)C)CC[C@]12C)C(C)C | < 0.03 µg/mL | -2.4 deltalog10CFU | -3 deltalog10CFU | -1.1 deltalog10CFU | 

SMILES | IC50 [1] | MIC (Candida albicans [2]) | MIC (Candida albicans [4]) | AUC/dose [7] | bioavailability [8] | minimal effective concentration (Aspergillus fumigatus [3]) | Activity (Candida albicans [5]) | Activity (Candida albicans [9]) | Activity (Candida albicans [10]) | also measured
CC(C)[C@@H](C)[C@@]1(C)CC[C@]2(C)[C@H]3CC[C@@H]4[C@@]5(COC[C@@]4(C)[C@@H](OCC4(N)CCOCC4)[C@H](n4ncnc4-c4ccncc4)C5)C3=CC[C@@]2(C)[C@@H]1C(=O)O | 0.002 µg/mL | < 0.03 µg/mL | 0.25 µg/mL | 0.18 µM·kg·h/mg | 13% | < 0.03 µg/mL | -3.1 deltalog10CFU | -3.9 deltalog10CFU | -1.4 deltalog10CFU | clearance [11]: 18 mL/min/kg; half-life [12]: 2.1 h; clearance [13]: 20 mL/min/kg; half-life [14]: 1.9 h; AUC/dose [15]: 0.34 µM·kg·h/mg; bioavailability [16]: 30%; ED99 (Candida albicans [17]): 3.8 mg/kg; Activity (Candida albicans [6]): -4 deltalog10CFU; survival at 12.5 mg/kg (Aspergillus fumigatus [18]): 60%; survival at 6.25 mg/kg (Aspergillus fumigatus [19]): 40%; survival at 3.125 mg/kg (Aspergillus fumigatus [20]): 10%; ED90 (Aspergillus fumigatus [21]): 26 mg/kg; MST (Aspergillus fumigatus [22]): 14.6 days; MST (Aspergillus fumigatus [23]): 12.5 days; MST (Aspergillus fumigatus [24]): 7.3 days; survival at 1.56 mg/kg (Aspergillus fumigatus [25]): 0%; MST (Aspergillus fumigatus [26]): 4.1 days; ED50 (Aspergillus fumigatus [27]): 11 mg/kg
